One may read the inhibition as the percentage by which the read-out fell short of the control. As a reminder, the IC50 is the concentration that inhibits the measured activity by half. For orientation: logP means the decadic logarithm of the partition coefficient of the neutral form, usually between octanol and water. Broadly, the MIC99 is an inhibitory concentration at the 99% level, which refers to growth in some studies and to a panel of isolates in others. As usually defined, the MIC is the lowest concentration that inhibits growth of the organism.

The source made the active and inactive calls. No cut-off for these calls is given here.

For data set [1], the target named is T1, Enoyl-[acyl-carrier-protein] reductase [NADH] (Mycobacterium tuberculosis) (UniProt P9WGR1).
T1 sequence (whole entry): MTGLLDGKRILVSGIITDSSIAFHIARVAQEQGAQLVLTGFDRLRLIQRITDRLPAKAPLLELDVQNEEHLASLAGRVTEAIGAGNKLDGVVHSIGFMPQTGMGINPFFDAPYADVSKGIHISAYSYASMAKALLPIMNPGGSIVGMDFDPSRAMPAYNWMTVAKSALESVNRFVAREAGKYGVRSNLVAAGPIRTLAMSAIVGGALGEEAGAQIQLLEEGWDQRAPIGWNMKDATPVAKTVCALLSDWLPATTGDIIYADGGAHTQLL
As to the kind of experiment: Inhibition of Mycobacterium tuberculosis InhA at 40 uM using DD-CoA as substrate relative to control. Summed up:
(§1)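 Wild-type InhA (100 nM) starts the reaction with 25 μM trans-2-dodecenoyl-CoA and 250 μM NADH in 30 mM PIPES, 150 mM NaCl, pH 6.8. Compound is present at a fixed 40 or 50 μM. Initial velocity is compared with a no-inhibitor control and expressed as percent inhibition.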

In another data set the test system is Vero. The data set can be described thus: Cytotoxicity against African green monkey Vero cells assessed as reduction in cell viability incubated for 48 hrs by neutral red assay. Format: cell-based. As to conditions: Chlorocebus sabaeus. Summed up:
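Vero cells grown in MEM with 10% heat-inactivated FCS, 0.15% NaHCO3, penicillin and streptomycin at 37 °C, 5% CO2. Seeded at 25 000 cells per well, 24 h, then compound for 48 h. Viable cells by neutral red uptake. IC50 from log plots of growth inhibition against concentration. Doxorubicin positive control, DMSO vehicle control. Top concentration 20 μM.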

Data set [2] in a line: Lipophilicity, log P of the compound. The format is physicochemical. As to conditions: octanol/water.
Data set [3] deals with Mycobacterium tuberculosis. As to the kind of experiment: Antitubercular activity against Mycobacterium tuberculosis H37Rv assessed as reduction in microbial growth incubated for 5 days by visual inspection method. The note with it: 120 h, time 5 day. The format is functional. In short, it runs like this: (§2)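 Two-fold serial dilution in Middlebrook 7H9-ADS-Gly broth, final concentrations 20 down to 1.25 μM, from DMSO stocks. Inoculated with about 10^6 CFU of mid-log H37Rv, incubated 37 °C for five days. Turbidity recorded visually, then MTT added. MIC is the lowest concentration preventing growth (yellow colour). Three biological repeats, each in technical duplicate; rifampicin control.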

The subject of a further data set is Leishmania donovani. The data set can be described thus: Antileishmanial activity against promastigote form of Leishmania donovani S1 Sudan assessed as reduction in parasite growth incubated for 72 hrs by alamar blue assay. Format: functional, organism-based. Summed up: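 S1 Sudan promastigotes kept at 26 °C in RPMI-1640 (no bicarbonate or pyruvate) with 10% FBS, subcultured twice weekly. Compounds added to promastigotes at 2 × 10^6 cells per mL at final 40, 8 and 1.6 μg mL−1, 72 h at 26 °C. Growth read by Alamar blue. IC50 from non-linear dose–response logistic regression. Triplicate. Pentamidine and amphotericin B standards.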

Data set [4] concerns the target T1, Enoyl-[acyl-carrier-protein] reductase [NADH] (Mycobacterium tuberculosis). As to the kind of experiment: Inhibition of Mycobacterium tuberculosis InhA at 50 uM using DD-CoA as substrate relative to control. Summed up: as §1
The test system of data set [5] is Mycobacterium tuberculosis. As to the kind of experiment: Antitubercular activity against Mycobacterium tuberculosis H37Rv assessed as reduction in microbial growth incubated. The format is functional. In short, it runs like this:
as §2

The subject of data set [6] is Mycobacterium tuberculosis. As to the kind of experiment: Antitubercular activity against Mycobacterium tuberculosis H37Rv assessed as reduction in microbial growth incubated for 1 week by MTT assay. Format: functional. The note with it: 168 h, time 1 weeks. (Tetrazolium dyes change colour on reduction, which living cells bring about.)
For data set [7], the target named is T1, Enoyl-[acyl-carrier-protein] reductase [NADH] (Mycobacterium tuberculosis). As to the kind of experiment: Inhibition of recombinant Mycobacterium tuberculosis InhA expressed in Escherichia coli BL21 using DD-CoA as substrate by UV-Vis spectrophotometry. As to conditions: time 5.0 min.
Data set [8] deals with Mycobacterium tuberculosis. The data set can be described thus: Antitubercular activity against Mycobacterium tuberculosis H37Rv assessed as reduction in microbial growth incubated for 5 to 7 days by inverted plate count method. The note with it: time 5-7 day. Format: functional.

On to `CCCCCCCCCCCCCn1cc(COc2ccccc2O)nn1`, for which the inhibition in data set [1] is 63%. Further, the IC50 was over 20 µM with Vero and 13.4 µM in the data set with Leishmania donovani. Further, the logP in data set [2] was 5.67. The MIC99 in data set [3] is over 100 µM.
Consider `CC(C)=CCC/C(C)=C\Cn1cc(COc2ccccc2O)nn1`, for which, in [1], the inhibition stood at 85%. Further, the IC50 in the data set on Vero was over 20 µM; in the data set on Leishmania donovani, 55 µM. In [3], the MIC99 was over 100 µM.
`CCCCCc1c(CO)nnn1Cc1ccc2ccccc2c1`: the values for the IC50 with Vero and in the data set with Leishmania donovani were over 20 µM and 31.4 µM, respectively. In addition, in data set [4], the inhibition result is “inactive”. Also, the MIC99 in [3] was over 100 µM.
On to `CC(C)=CCC/C(C)=C/Cn1cc(COc2ccccc2O)nn1`, for which the inhibition entry in data set [1] is “inactive”. For the same molecule, the half-inhibitory concentration (IC50) in the data set with Vero was over 20 µM; in the data set with Leishmania donovani, 51.9 µM. In data set [3], the MIC99 is over 100 µM.
For `CCCc1cn(Cc2ccccc2O)nn1`, the IC50 in the data set with Vero is over 20 µM; in the data set on Leishmania donovani it was over 60 µM. The same molecule displayed an inhibition in data set [4] of 92%. Besides, the MIC99 in data set [3] turned out to be 20 µM.
For `Oc1cc(Cl)ccc1Oc1ccc(Cl)cc1Cl` [TRICLOSAN], in data set [3], the MIC99 came to 43 µM.
In the case of `CCc1cn(Cc2ccc(Oc3ccccc3C)c(O)c2)nn1`, the MIC in [5] is 3.9 µM.
On to `Cc1ccccc1Oc1ccc(Cn2cc(-c3ccccc3)nn2)cc1O`, for which the MIC in data set [5] was at most 11.1 µM.
With `CCCCc1cn(Cc2ccc(Oc3ccc(Cl)cc3O)c(Cl)c2)nn1`, the MIC in [6] stood at 1.5 µM. The inhibition in [7] was 98%.
As to `CCCCCc1cn(Cc2ccccc2O)nn1`, the IC50 in the data set on Vero was over 20 µM; in the data set on Leishmania donovani it was over 60 µM. Further, in [4], the inhibition result is “inactive”. Besides, the MIC99 in data set [3] amounted to 20 µM.
For the molecule `C[C@@H]1[C@H](O)[C@@H](C)/C=C/C=C/C=C/C=C/C=C/C=C/C=C/[C@H](O[C@@H]2O[C@H](C)[C@@H](O)[C@H](N)[C@@H]2O)C[C@@H]2O[C@](O)(C[C@@H](O)C[C@@H](O)[C@H](O)CC[C@@H](O)C[C@@H](O)CC(=O)O[C@H]1C)C[C@H](O)[C@H]2C(=O)O` [AMPHOTERICIN B], in the data set with Leishmania donovani, the IC50 turned out to be 0.11 µM.
On to `CCCCCCCCc1ccc(Oc2ccccc2)c(O)c1`, for which the MIC in [8] was determined as 1.9 µM.
With `Oc1ccccc1Cn1cc(-c2ccccc2)nn1`, the IC50 in the data set with Vero is over 20 µM; in the data set on Leishmania donovani, over 60 µM. In addition, the inhibition result in data set [4] was “inactive”. In data set [3], the MIC99 came out at 20 µM.
For the molecule `CCc1cn(Cc2ccc(Oc3ccccc3C#N)c(O)c2)nn1`, the MIC in [5] was determined as 2.02 µM.

(Values after ChEMBL document CHEMBL4673194 (RSC Med Chem, 2021).)
